From PubChem
XiGFP reactiv – activators of inactive X chromosome reactivation, primary screen, imaging, XiGFP fibroblasts, GFP high-content imaging, set 2 | activation, % at 7.58 µM | XiGFP mouse fibroblasts, % GFP-positive cells imaging, 3 d; cells co-treated with 5-aza-dC sensitizer; scaled so ellipticine positive control = 100% | AID 743238, 2013 | actives 0.055% (n = 360,000);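 active means mean normalized replicate activation at least 10% and every replicate at or above 10%; inconclusive means only one of the two criteria met; inactive means mean below 10% and not all replicates reach 10%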;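 further: 0% = median of on-plate neutral control wells and 100% = ellipticine 6 µM median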
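System: XiGFP fibroblasts, SV40-immortalized. Medium: DMEM plus 5-aza-dC sensitizer. Doses: single point. Timing: 3 d treatment, 15 min room-temperature fixation. Control set: ellipticine 6 µM.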
RAD54 inh – inhibitors of human RAD54 branch migration, primary screen, biochemical, fluorescence, single point; RAD54 Holliday junction branch migration, FAM/BHQ fluorescence; DNA repair and recombination protein RAD54-like (Homo sapiens), Q92698; AID 602329, 2012; inhibition, % at 10.4 µM; actives 0.14% (n = 360,000);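 active means mean normalized replicate activity at least 40 and at least half of replicates scoring 40 or more; inconclusive means only one of the two criteria met; inactive means mean below 40 and under half of replicates reaching 40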;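 further: 0% = median of neutral control wells and 100% = median of positive control wells; inhibitors cause a drop in the FAM fluorescence signal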
PglD DTNB – C. jejuni PglD acetyltransferase inhibitors, primary screen, biochemical, DTNB colorimetric, single point; purified PglD enzyme, DTNB colorimetric CoA detection; inhibition, % at 12.5 µM; actives 0.098% (n = 360,000); AID 602405, 2012; in the data active means inhibition above about 16%, passing the limit was not always enough; inconclusive means no clear call, values can overlap the other calls
RAD52 inh – RAD52 DNA annealing inhibitors, primary screen, biochemical, FRET, single point, set 2; inhibition, % at 18.7 µM; actives 0.46% (n = 360,000); recombinant RAD52 DNA annealing, FRET fluorescence; AID 651710, 2012; DNA repair protein RAD52 homolog (Homo sapiens), P43351;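 active means every replicate showing at least 50% inhibition; inconclusive means mean inhibition at least 50% but not in every replicate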
Target sequence (P43351 whole entry, looked up): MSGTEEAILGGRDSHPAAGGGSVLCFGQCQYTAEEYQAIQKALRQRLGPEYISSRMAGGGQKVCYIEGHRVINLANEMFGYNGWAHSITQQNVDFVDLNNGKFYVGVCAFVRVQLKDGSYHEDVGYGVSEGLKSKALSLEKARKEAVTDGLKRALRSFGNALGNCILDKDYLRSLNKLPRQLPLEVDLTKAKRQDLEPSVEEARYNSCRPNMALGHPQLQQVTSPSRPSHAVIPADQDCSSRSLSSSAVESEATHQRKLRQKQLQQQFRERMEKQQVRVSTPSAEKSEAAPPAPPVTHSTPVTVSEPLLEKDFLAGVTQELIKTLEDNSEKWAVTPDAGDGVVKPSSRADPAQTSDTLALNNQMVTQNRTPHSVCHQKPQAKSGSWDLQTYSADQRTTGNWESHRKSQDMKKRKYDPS
E-selectin induc – E-selectin induction in HUVECs, primary screen, imaging, HUVEC, immunofluorescence imaging, single point; P16581; normalized: neutral wells 0, TNF-alpha wells 100; activation, % at 7.58 µM; actives 0.37% (n = 260,000); AID 686992, 2013;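 active means mean E-selectin-positive cell signal at least 10% of the positive control, reached in at least 60% of replicates, without over 20% cell loss; inconclusive means no rule given, readout overlaps actives, possibly toxicity-flagged; inactive means the rest, including those meeting only one limit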
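Read-out: % PE-positive cells | Test system: HUVEC | Doses: One compound dose added by pin transfer | Buffer or medium: EGM-2 over gelatin coat | Signal: Immunofluorescence imaging | Benchmarks: TNF-alpha, DMSO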
Ecoli rRNA inh – reduced GFP signal of wild-type E. coli, primary screen, bacterial rRNA inhibitor project, GFP/RFP fluorescence, OD600, single point; actives 1.6% (n = 350,000); GFP signal change (wild-type ribosome), % (test concentration not listed); E. coli WT GFP vs humanized-ribosome RFP mutants, 24 h; active compounds read low; DMSO median 0, no signal -100;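 active means significant combined selectivity score with lowered wild-type GFP, culture density cut under 30%, mutant RFP and density less affected; inactive means any of these conditions unmet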
HepG2 cytotox – cytotoxicity in HepG2 cells, dose response, cytotoxicity control, cell-based, CellTiter-Glo luminescence, cherry-pick, set 4; AID 743480, 2014; activity change, negative = cytotoxicity, unspecified at 26 µM; shares compounds with Ecoli rRNA inh; HepG2 viability, ATP luminescence, 72 h; 30 tested, under 10 active;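 active means compounds whose fitted half-maximal signal-loss concentration is at most twice their highest valid dose; inconclusive means flat curve with 30 to 70% signal loss, or poor fit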
AID977621 – growth inhibition of wild-type GFP E. coli, dose response, H69 mutant RFP, cherry-pick; activity change, negative = inhibition at 50 µM; E. coli wild-type GFP strain growth, fluorescence, 24 h; 1,900 tested, under 10 active; shares compounds with Ecoli rRNA inh;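 active means Wild-type ribosome reporter drop at least double the humanized mutant ribosome reporter drop, growth loss under a set limit; inconclusive means no clear call, values can overlap the other calls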;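 further: wild-type GFP and H69 mutant RFP strains grown together 50/50 in each well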
AID977628 – E. coli growth inhibition, wild-type GFP versus h24 humanized RFP strain, dose response, h24 mutant RFP vs wild-type GFP, cherry-pick | 1,900 tested, under 10 active | activity change, negative = inhibition at 50 µM | shares compounds with Ecoli rRNA inh | E. coli WT GFP strain growth, fluorescence, 24 h;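 active means compound lowering the normal-ribosome reporter at least twice as much as the humanized-ribosome reporter, growth loss under a set limit; inconclusive means no clear call, values can overlap the other calls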;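 further: wild-type GFP and h24 humanized RFP strains co-cultured 1 to 1 per well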
An asterisk follows results filed as active; u = inconclusive; x = not tested or not shown. Only some compounds are listed: those with a hit (about 2% of all), similar ones and a draw of the others.

SMILES	XiGFP reactiv	RAD54 inh	PglD DTNB	RAD52 inh	E-selectin induc	Ecoli rRNA inh	AID977621	AID977628	others
CCC(=O)N1[C@H](CO)[C@H](c2ccccc2)[C@@H]1CNC(=O)CN1CCOCC1	0	4	-3	3	0	3	x	x
C[C@H](CO)N1C[C@H](C)[C@@H](CN(C)Cc2ccncc2)OCc2ccccc2-c2c(n(C)c3ccccc23)C1=O	0	1	1	11	-1	-22*	3.5	x
CC1CCCCN1C(=O)C1CCCN(S(=O)(=O)c2cccc3nsnc23)C1 (stereo unspecified)	0	3	4	-8	x	-20*	-7.1	u
O=C(Nc1ccc(N2CCN(C(=O)c3ccccc3)CC2)cc1)c1ccc(Br)o1	x	6	2	x	x	x	x	x
COc1cccc(CNC(=O)CCSCc2ccccc2F)c1	0	x	x	-20	5	-29*	-11	x
CCN1[C@@H]2c3ccc(-c4cccnc4)c(=O)n3C[C@@H]2[C@@H](CO)[C@@H]1C(=O)NCCc1cn(C)cn1	1	3	0	-8	0	1	x	x
CC1Cc2cc(-c3csc(NC(=O)Cc4ccccc4)n3)ccc2N1S(C)(=O)=O (stereo unspecified)	x	3	-5	-29	x	-26*	-4.2	-17
CCN(CC)c1ccc(/C=N/NC(=S)NCc2ccco2)cc1	1	x	x	-13	-1	x	x	x
Cc1ccc(S(=O)(=O)N(C)C[C@@H]2Oc3ccc(NS(=O)(=O)c4cn(C)cn4)cc3C(=O)N([C@@H](C)CO)C[C@@H]2C)cc1	0	x	x	x	0	4	x	x
O=C(Nc1cccc(C(=O)O)c1)/C(=C\c1ccccc1)NC(=O)c1ccccc1	0	3	4	0	x	-26	x	x
COC(=O)C1CCN(C(=O)c2ccc(OC)c(S(=O)(=O)N3CCCc4ccccc43)c2)CC1	0	-7	0	-15	0	-14*	-8.4	u
COCC(=O)N(C)C[C@@H]1[C@@H](c2ccc(-c3ccccc3)cc2)[C@H](CO)N1C(C)=O	0	0	0	-2	0	-3	x	x
NC(=O)c1cc(NC(=O)c2cc(Br)c(Br)s2)cc(C(N)=O)c1	0	x	x	-28	x	-24*	x	u
CSc1nc(SCCN(C)C)c2c3c(sc2n1)COC(C)(C)C3	0	x	x	15	x	-23*	x	2.5
COCC(=O)NCc1ccc2c(c1)cc(C)n2C	0	x	x	-16	x	10	x	x
O=C1c2cccc(OCC(=O)N3CCCc4ccccc43)c2CCN1Cc1cccnc1	0	x	x	-16	x	-26*	-12	x
CCN1CCN(C2=C(NS(=O)(=O)c3ccc(NC(C)=O)cc3)C(=O)c3ccccc3C2=O)CC1	0	-3	-4	-16	x	-3	x	x
Cc1ccc(S(=O)(=O)Nc2cccc3c2O[C@H](CN(C)C)[C@H](C)CN([C@H](C)CO)C3=O)cc1	0	3	2	-4	0	5	x	x
CN(c1ccccc1)S(=O)(=O)c1cccc(NC(=O)CCNC(=O)c2ccc([N+](=O)[O-])cc2)c1	0	4	8	-14	0	-17*	-4.7	u
COc1ccc(C2CC(=O)Oc3cc(C)cc(C)c32)cc1 (stereo unspecified)	0	-14	4	-19	x	-24*	3.9	-5.4
Cc1cc(C(N)=O)nn1-c1c(Cl)cc(Cl)cc1Cl	0	x	x	0	3	-31*	-3.5	x
Cc1ccc(S(=O)(=O)N2CC[C@H]3[C@H](CO)Nc4ccc(Br)cc4[C@H]32)cc1	0	7	4	5	-1	-25*	x	u	HepG2 cytotox=24
C[C@H](NC(=O)N(C)C[C@@H]1OCc2ccccc2-c2ccccc2C(=O)N([C@@H](C)CO)C[C@@H]1C)c1ccccc1	1	-4	-2	-2	0	3	x	x
C[C@@H]1CN([C@H](C)CO)C(=O)c2cccc(NC(=O)Nc3ccc(C(F)(F)F)cc3)c2O[C@@H]1CN(C)S(=O)(=O)c1cn(C)cn1	0	-5	-3	-8	0	-3	x	x
COC(=O)c1sccc1NC(=O)Cc1ccc(OC)cc1	0	x	x	-2	-2	-27*	-15	x
SMILES	XiGFP reactiv	RAD54 inh	PglD DTNB	RAD52 inh	E-selectin induc	Ecoli rRNA inh	AID977621	AID977628	others
COc1ccc(NC(=O)Nc2cccc3c2O[C@H](CN(C)S(=O)(=O)c2ccc(Cl)cc2)[C@@H](C)CN([C@@H](C)CO)C3=O)cc1	0	14	2	-15	0	0	-4.9	-6
O=C(Cc1cccnc1)N1CC(=O)N2[C@H](C1)[C@@H](c1ccc(C3=CCCCC3)cc1)[C@@H]2CO	0	x	x	4	0	-17*	x	u
CN(C)CCCN(C(=O)CCSc1ccccc1)c1nc2cc3c(cc2s1)OCO3	0	12	-2	46	x	-31*	-5.2	-3.8
Cc1ccc2nc(N(CCN(C)C)C(=O)C3CCN(S(=O)(=O)c4cccs4)CC3)sc2c1	0	11	8	-6	x	-11*	u	x
COC(=O)c1cc2c(c3c4cc(OC)ccc4n(C(=O)c4ccccc4)c13)C(=O)N(Cc1ccco1)C2	0	x	x	-31	1	-14*	0.15	-7.4
COC(=O)c1cc(S(=O)(=O)NCc2ccc3c(c2)OCO3)cn1C	0	2	4	-5	x	-13*	-4.9	-6.9
c1ccc(Sc2ncnc3ccccc23)cc1	0	-2	2	-4	x	-18*	x	u
CCOC(=O)N(C)C[C@H]1OCc2ccccc2-c2ccccc2C(=O)N([C@H](C)CO)C[C@@H]1C	0	-6	-3	2	0	2	x	x
C[C@@H]1CCCCO[C@@H](CN(C)C(=O)CCCN(C)C)[C@@H](C)CN([C@H](C)CO)C(=O)c2cc(NC(=O)Nc3cccc4ccccc34)ccc2O1	0	14	4	20	0	3	-1.8	u
